# Only some compounds are listed: those with a hit (about 1.8% of all), similar ones and a draw of the others.
# M5 antag = human M5 muscarinic receptor antagonists, primary screen, CHO cells, Fluo-8 calcium fluorescence. 360,000 tested, 0.59% active. Muscarinic acetylcholine receptor M5 (Homo sapiens), P08912. CHO-hM5 cells, ACh EC80. inhibition, % at 3 µM. AID 624040, 2012;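 active means inhibition above a per-plate cutoff, the mean of that plate's test compounds plus 3 SD, cut at about 27% in these data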
# Target sequence (P08912 whole entry, looked up): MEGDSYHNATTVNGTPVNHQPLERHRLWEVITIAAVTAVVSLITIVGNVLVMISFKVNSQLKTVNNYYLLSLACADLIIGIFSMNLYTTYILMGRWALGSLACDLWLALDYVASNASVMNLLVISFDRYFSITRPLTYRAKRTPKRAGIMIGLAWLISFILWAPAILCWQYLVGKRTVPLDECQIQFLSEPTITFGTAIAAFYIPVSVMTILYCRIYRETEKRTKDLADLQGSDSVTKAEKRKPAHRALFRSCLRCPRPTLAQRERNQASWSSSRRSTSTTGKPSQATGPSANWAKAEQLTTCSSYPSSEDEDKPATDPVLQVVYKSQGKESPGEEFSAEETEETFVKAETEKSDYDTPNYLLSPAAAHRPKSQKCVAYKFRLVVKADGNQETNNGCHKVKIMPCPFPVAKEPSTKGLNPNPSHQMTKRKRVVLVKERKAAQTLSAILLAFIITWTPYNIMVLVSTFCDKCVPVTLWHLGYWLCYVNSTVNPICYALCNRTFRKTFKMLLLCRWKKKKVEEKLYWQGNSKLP
# M5 PAM = human M5 muscarinic receptor positive allosteric modulators, primary screen, CHO-K1 cells, Fluo-8 calcium fluorescence; Muscarinic acetylcholine receptor M5 (Homo sapiens), P08912; activation, % at 3 µM; CHO-K1 hM5, ACh EC20 PAM; 0% = ACh EC20, 100% = ACh EC100; 360,000 tested, 0.3% active;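 active means activation above the run cutoff, the mean activation of all test compounds plus 3 SD, cut at about 18% in these data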
#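 Probe or stimulus: acetylcholine, EC20 level; Assay system: human M5 receptor in CHO-K1 cells; Schedule: compound preincubation 140 s before EC20 acetylcholine addition; Technique: intracellular calcium via Fluo-8 fluorescence; Dosing: single-point, 3 µM nominal; Read-out basis: percent activation from peak-over-basal fluorescence ratio, scaled EC20-to-EC100 acetylcholine; Repeats: one well per compound, no replicates.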
# CHRM5 agonist = human M5 muscarinic receptor agonists, primary screen, CHO-K1 cells, Fluo-8 calcium fluorescence | Muscarinic acetylcholine receptor M5 (Homo sapiens), P08912 | CHO-K1 hM5 cells; 0% DMSO wells, 100% maximal acetylcholine response | activation, % at 3 µM | 360,000 tested, 0.19% active;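 active means activation above the run's mean over test compounds plus 3 SD, cut at about 23% in these data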;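 further: signal is peak over basal fluorescence ratio across the kinetic read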
# CHRM4 antagonist = human M4 muscarinic receptor antagonists, primary screen, CHO cells, Fluo-8 calcium fluorescence. 360,000 tested, 0.73% active. inhibition, % at 3 µM. CHO-hM4 cells, ACh EC80. Muscarinic acetylcholine receptor M4 (Homo sapiens), P08173;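 active means inhibition above its plate's cutoff, the mean inhibition of sample wells plus 3 SD, cut at about 27% in these data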
# M4 PAM = human M4 muscarinic receptor positive allosteric modulators, primary screen, CHO-K1 cells, Fluo-8 calcium fluorescence; Muscarinic acetylcholine receptor M4 (Homo sapiens), P08173; CHO-K1 hM4/Gqi5, ACh EC20; 0% = ACh EC20, 100% = maximal ACh; activation, % at 3 µM; 360,000 tested, 0.4% active;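 active means activation above its plate's cutoff, the mean activation of sample wells plus 3 SD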
# M4 ag = human M4 muscarinic receptor agonists, primary screen, CHO-K1 cells, Fluo-8 calcium fluorescence; Muscarinic acetylcholine receptor M4 (Homo sapiens), P08173; CHO-K1 hM4/Gqi5; vehicle 0%, full acetylcholine response 100%; activation, % at 3 µM; 360,000 tested, 0.14% active;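 active means activation above the run mean over all test wells plus 3 SD, cut at about 32% in these data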;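 further: peak over basal fluorescence ratio per well then scaled between controls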
# Hits are given with their value; - = inactive.
SMILES,M5 antag,M5 PAM,CHRM5 agonist,CHRM4 antagonist,M4 PAM,M4 ag
Cc1ccc(-c2cc(-c3ccc(C)cc3)[n+](-c3ccccc3)c(-c3ccc(C)cc3)c2)cc1,31,-,-,65,-,-
CCCC[n+]1cc(/N=C(\[O-])OC)on1,-,36.3,-,-,-,-
CCOC(=O)CNC(=O)CSP(=S)(OCC)OCC,-,-,-,-,33,-
O=C(Nc1cccc(Cl)c1)OC1CN2CCC1CC2 (centres undefined),29,-,-,-,-,-
CC(Oc1ccc(-c2ccccc2)cc1)C(=O)O (centres undefined),-,18,-,-,-,-
C[C@H]1COc2cc(N3CCN(C)CC3)ccc2S(=O)(=O)N1,-,-,-,-,-,-
COc1ccc(OC(=O)N(C)C[C@@H]2OCc3cnnn3CCCC(=O)N([C@H](C)CO)C[C@H]2C)cc1,-,-,-,-,-,-
C[n+]1c(-c2ccccc2)cc(-c2ccc(Cl)cc2)cc1-c1ccccc1,-,-,-,-,-,-
O=C(NC1CN2CCC1CC2)c1cccc(Cl)c1 (centres undefined),-,-,-,-,-,-
O=C(Nc1ccc(Cl)cc1)O/N=C(\c1ccccc1)c1ccccn1,33.3,-,-,-,-,-
O=C(N/N=C/c1c(O)n(C2CCCCC2)c(=S)[nH]c1=O)c1ccccc1,-,-,-,-,-,-
CC[N+](CC)(CC)CCCOC(=O)C(O)(c1ccccc1)C1CCCCC1 (centres undefined),99.1,-,-,98.6,-,-
COc1cc(OC)c2c(c1)OCC1CON(C)C21 (centres undefined),-,-,-,-,-,-
O=C(NCP(=O)(Oc1ccccc1)Oc1ccccc1)OCc1ccccc1,-,-,-,-,-,-
CC[n+]1c(/C=C/C=C/c2ccc(N(C)C)cc2)sc2ccccc21,50.6,-,-,55.4,-,-
C(#CCN1CCCCC1)COCc1ccccc1,-,-,-,-,-,-
CC(=O)Nc1cc([As](=O)(O)O)ccc1O,-,-,27,-,-,-
C[N+](C)(N)CCOC(=O)C(O)(c1ccccc1)C1CCCCC1 (centres undefined),99.5,-,-,99.5,-,-
COc1ccc(CNCCc2c(C)[nH]c3ccc(OC(F)(F)F)cc23)c(OC)c1,32,-,-,29,-,40
CN1CCN(Cc2cn(C)c3ccccc23)CC1CCO (centres undefined),-,-,-,-,-,-
C[N+]1(C)CCC(OC(=O)C(c2ccccc2)c2ccccc2)CC1,98.7,-,-,97.9,-,-
CN(C)c1ccc(/C=C/[N+](=O)[O-])cc1,54.9,-,34.8,-,-,-
OC(CC#CCN1CCCCCC1)(c1ccccc1)C1CCCC1 (centres undefined),83.8,-,-,90.7,-,-
CC(=O)OC(C)(C)/C=C/C(=O)[C@](C)(O)C1[C@H](O)C[C@@]2(C)C3CC=C4C(C[C@H](O)C(=O)C4(C)C)[C@]3(C)C(=O)C[C@]12C (some centres undefined),-,-,-,-,23.7,-
c1ccc(C(OCCN2CCN(c3ncccn3)CC2)c2ccccc2)cc1,-,-,-,-,-,-
SMILES,M5 antag,M5 PAM,CHRM5 agonist,CHRM4 antagonist,M4 PAM,M4 ag
O=C(COC(=O)Cc1ccccc1)NC(=O)NC1CCCCC1,-,-,-,-,-,-
COC(=O)C1=C(c2ccc(OC(F)(F)F)cc2)C[C@@H]2CC[C@H]1N2C(=O)N1CCC(C)CC1,-,-,-,-,-,-
CCOC(=O)C1CCN(C=C2C(=O)N(C)C(=S)N(C)C2=O)CC1,-,-,-,-,-,-
O=C(c1ccc(Cl)cc1)C1CCCN(Cc2cccc3cccnc23)C1 (centres undefined),-,-,-,-,-,-
O=C(C1CCCCC1)N1Cc2ccccc2-n2nncc2C1,-,-,-,-,-,-
CCCCC1(CCC)C(=O)NC(=S)NC1=O,-,-,-,-,-,-
O=C1NCN(c2ccccc2)C12CCN(C(CCc1ccccc1)c1nnnn1C1CCCC1)CC2 (centres undefined),-,-,-,-,-,-
COc1cc(C(O)CNC(C)C)cc(F)c1OC (centres undefined),-,-,-,-,-,-
c1ccc2c(CN3CCCCCCC3)c[nH]c2c1,-,-,-,31.7,-,-
CCOC(=O)[C@]12Cc3cc(C)ccc3[C@H]1N(C(C)C)C(=O)c1ccccc12,-,22.0,-,-,-,-
COC(=O)NC(=C(Cl)Cl)P(=O)(c1ccccc1)c1ccccc1,-,-,-,-,31,-
CCC(C#N)(CC)P(=S)(c1ccccc1)c1ccccc1,-,-,-,-,-,-
O=C(COc1ccc(Cl)cc1)NC1CN2CCC1CC2 (centres undefined),37.5,-,-,-,-,-
CON(C)C(=O)Nc1ccc(Cl)cc1,-,-,-,-,-,-
CC1(C(O)(C#CCN2CCCCC2)c2ccccc2)CCCC1 (centres undefined),99.4,-,-,98.7,-,-
CN1/C(=C\C=C2C(=O)NC(=S)NC2=O)C(C)(C)c2ccccc21,-,-,104,-,-,-
Cc1ccc(-c2cc(-c3ccc(C)cc3)[n+](-c3ccc(C(=O)[O-])cc3)c(-c3ccc(C)cc3)c2)cc1,-,-,-,-,-,-
CC1(C)CN=C(Nc2ccc(F)c(Cl)c2)S1,-,-,-,-,-,35
C[N+](C)(C)CC#CCOC(=O)Nc1cccc(Cl)c1,78.4,-,89.0,-,-,44.2
Cc1c(NP(=S)(C(C)(C)C)C(C)(C)C)c(=O)n(-c2ccccc2)n1C,-,-,-,-,-,-
Cc1ccccc1C(O)(Cc1ccccc1)C1CN2CCC1CC2 (centres undefined),92,-,-,76,-,-
CC(=O)Nc1cccc([As](=O)(c2cccc(NC(C)=O)c2)c2cccc(NC(C)=O)c2)c1,-,-,-,-,-,-

# Screening data from PubChem BioAssay.
